In ChEMBL document CHEMBL2331347, “Biselectivity of isoDGR peptides for fibronectin binding integrin subtypes α5β1 and αvβ6: conformational control through flanking amino acids” (J Med Chem, 2013) one finds Ratio, Activity and IC50 data, which are given here for 17 compounds.

Experiment [1] is described as follows: Induction of focal adhesions formation in rat REF52 cells plated on 68 nm nanopatterned surfaces assessed as focal adhesion total area/cell area ratio after 24 hrs post cells plating by immunofluorescence microscopy. In kind it is functional. The essentials:
(§1)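 REF52 rat embryonic fibroblasts (grown in DMEM with 10% FBS, 37 °C, 5% CO2) trypsinized and plated at 150 cells/mm2 in DMEM with 1% FBS on passivated gold nanopatterns (68 ± 9 nm spacing) functionalized with 25 μM peptide for 1 h. Fixed after 4 or 24 h, immunostained for paxillin, with phalloidin for actin and DAPI for nuclei, imaged at 63×.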

Experiment [2] is described as follows: Induction of focal adhesions formation in rat REF52 cells plated on 68 nm nanopatterned surfaces assessed as focal adhesion area width after 4 hrs post cells plating by immunofluorescence microscopy. In kind it is functional. The essentials: as §1
Experiment [3] is described as follows: Induction of focal adhesions formation in rat REF52 cells plated on 68 nm nanopatterned surfaces assessed as axial ratio after 4 hrs post cells plating by immunofluorescence microscopy. In kind it is functional. The essentials: as §1
Experiment [4] is described as follows: Induction of focal adhesions formation in rat REF52 cells plated on 68 nm nanopatterned surfaces assessed as focal adhesion area length after 4 hrs post cells plating by immunofluorescence microscopy. In kind it is functional. The essentials: as §1
A short description of experiment [5]: Induction of focal adhesions formation in rat REF52 cells plated on 68 nm nanopatterned surfaces assessed as axial ratio after 24 hrs post cells plating by immunofluorescence microscopy. In kind it is functional. The essentials: as §1
Experiment [6] is described as follows: Induction of focal adhesions formation in rat REF52 cells plated on 68 nm nanopatterned surfaces assessed as focal adhesion area length after 24 hrs post cells plating by immunofluorescence microscopy. In kind it is functional. The essentials: as §1
Experiment [7] can be described thus: Induction of focal adhesions formation in rat REF52 cells plated on 68 nm nanopatterned surfaces assessed as focal adhesion area after 4 hrs post cells plating by immunofluorescence microscopy. It is filed as functional. The essentials:
as §1

Experiment [8] can be described thus: Induction of focal adhesions formation in rat REF52 cells plated on 68 nm nanopatterned surfaces assessed as focal adhesion area width after 24 hrs post cells plating by immunofluorescence microscopy. It is filed as functional. The essentials:
as §1

A short description of experiment [9]: Induction of focal adhesions formation in rat REF52 cells plated on 68 nm nanopatterned surfaces assessed as focal adhesion area after 24 hrs post cells plating by immunofluorescence microscopy. It is filed as functional. The essentials:
as §1

Experiment [10] in a line: Induction of focal adhesions formation in rat REF52 cells plated on 68 nm nanopatterned surfaces assessed as focal adhesion total area/cell area ratio after 4 hrs post cells plating by immunofluorescence microscopy. It is filed as functional. The essentials:
as §1

A further experiment deals with Integrin alpha-5/beta-1 (Homo sapiens, UniProt P05556+P08648). Description: Inhibition of fibronectin binding to human Integrin alpha5beta1 receptor by competitive ELISA. It is filed as protein-complex assay. The essentials:
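Plates coated overnight at 4 °C with 0.5 μg/mL fibronectin at pH 9.6, then blocked with 1% BSA in Tris buffer containing Ca, Mg and Mn. Soluble human α5β1 (1.0 μg/mL final) and inhibitor (0.00013−10 μM final) incubated 1 h at RT. Bound integrin detected with anti-CD49e and peroxidase secondary antibody, A450. Duplicates; IC50 taken as the inflection point of the inhibition curve.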
On the technique in general: An ELISA detects its analyte on a solid surface through an enzyme-linked reagent.

The target of another experiment is Integrin alpha-V/beta-3 (Homo sapiens, UniProt P05106+P06756). Description: Inhibition of vitronectin binding to Integrin alphaVbeta3 receptor (unknown origin) by competitive ELISA. It is filed as protein-complex assay.
Experiment [11] has as its target Integrin alpha-IIb/beta-3 (Homo sapiens, UniProt P05106+P08514). As to the kind of experiment: Inhibition of fibrinogen binding to Integrin alpha2bbeta3 receptor (unknown origin) by competitive ELISA. It is filed as protein-complex assay.
The target of a further experiment is Integrin alpha-V/beta-5 (Homo sapiens, UniProt P06756+P18084). As to the kind of experiment: Inhibition of vitronectin binding to Integrin alphaVbeta5 receptor (unknown origin) by competitive ELISA. In kind it is protein-complex assay.
A further experiment has as its target Integrin alpha-V/beta-6 (Homo sapiens, UniProt P06756+P18564). Description: Inhibition of latency-associated peptide binding to Integrin alphaVbeta6 receptor (unknown origin) by competitive ELISA. It is filed as protein-complex assay. The essentials:
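LAP coated at 0.4 μg/mL; soluble αvβ6 at 0.25 μg/mL final, mixed with serially diluted inhibitor. Bound integrin detected with anti-human αv antibody (1:500), then peroxidase secondary antibody (2.0 μg/mL), A450. Blocking, washing and curve analysis as for the α5β1 ELISA; IC50 from the inflection point.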

pIC50: −log10 of the molar value. Bounds are passed on as bounds.

Usually pIC50 stands for the IC50 on a negative log10 scale, so that one unit is a factor of ten. The low end stands for a high IC50, the high end for a low IC50. In the case of `N=C(N)NCCC[C@@H]1NC(=O)CNC(=O)C[C@@H](C(=O)O)NC(=O)[C@@H](c2ccccc2)NC(=O)[C@@H](CCCCNC(=O)CCSCCOCCOCCOCCOCCOCCOCCO)NC1=O`, the Ratio is 0.079 in experiment [1], 6.01 in experiment [3], 4.68 in experiment [5] and 0.07 in experiment [10]. In addition, the Activity was determined as 0.51 um in [2]; 2.92 um in experiment [4]; 3.94 um in experiment [6]; 1.24 um2 in experiment [7]; 0.9 um in experiment [8]; 2.61 um2 in experiment [9]. The values for the pIC50 at Integrin alpha-5/beta-1 and at Integrin alpha-V/beta-3 were 7.57 and < 5.00, respectively.

For `NC(N)=NCCC[C@@H]1NC(=O)CNC(=O)C[C@@H](C(=O)O)NC(=O)[C@@H](c2ccccc2)NC(=O)[C@@H](CCC(=O)O)NC1=O`, the pIC50 at Integrin alpha-5/beta-1 is 7.96; at Integrin alpha-V/beta-3, < 5.00.

Turning to `NC(N)=NCCC[C@@H]1NC(=O)CNC(=O)C[C@@H](C(=O)O)NC(=O)[C@@H](c2ccccc2)NC(=O)[C@@H](Cc2c[nH]c3ccccc23)NC1=O`, the pIC50 in [11] is < 5.00; at Integrin alpha-V/beta-5, < 5.00; at Integrin alpha-5/beta-1, 8.26; on Integrin alpha-V/beta-3, < 5.00; on Integrin alpha-V/beta-6, 7.04.

`NC(N)=NCCC[C@@H]1NC(=O)CNC(=O)C[C@@H](C(=O)O)NC(=O)[C@@H](c2ccccc2)NC(=O)[C@@H](Cc2ccc(O)cc2)NC1=O`: the pIC50 is 8.06 at Integrin alpha-5/beta-1 and < 5.00 on Integrin alpha-V/beta-3.

`CC(C)[C@H]1NC(=O)[C@H](CCCN=C(N)N)NC(=O)CNC(=O)C[C@@H](C(=O)O)NC(=O)[C@@H](c2ccccc2)NC1=O`: the pIC50 is 8.14 on Integrin alpha-5/beta-1 and < 5.00 at Integrin alpha-V/beta-3.

As for `NC(N)=NCCC[C@@H]1NC(=O)CNC(=O)C[C@@H](C(=O)O)NC(=O)[C@@H](c2ccccc2)NC(=O)[C@@H]2CCCN2C1=O`, the pIC50 at Integrin alpha-5/beta-1 is 6.95; on Integrin alpha-V/beta-3, 6.17.

Take `N=C(N)NCCC[C@@H]1NC(=O)[C@H](CCCCN)NC(=O)[C@@H](Cc2ccccc2)NC(=O)[C@H](CC(=O)O)NC(=O)CNC1=O`: the pIC50 in experiment [11] was < 5.00; on Integrin alpha-V/beta-5 it was 6.51; on Integrin alpha-5/beta-1 it was 6.88; on Integrin alpha-V/beta-6, 7.17.

Consider `CC(C)[C@@H]1NC(=O)[C@H](CCCN=C(N)N)NC(=O)CNC(=O)C[C@@H](C(=O)O)NC(=O)[C@@H](c2ccccc2)NC1=O`, for which the pIC50 at Integrin alpha-5/beta-1 is 6.94; on Integrin alpha-V/beta-3, 6.24.

For `N=C(N)NCCC[C@@H]1NC(=O)[C@H](CCCCNC(=O)CCSCCOCCOCCOCCOCCOCCOCCO)NC(=O)[C@@H](Cc2ccccc2)NC(=O)[C@H](CC(=O)O)NC(=O)CNC1=O`, the Ratio in experiment [1] came out at 0.076; in [3] it was 3.24; in experiment [5] it was 3.42; in experiment [10], 0.093. Further, the Activity in experiment [2] is listed as 1.25 um; in experiment [4], 3.78 um; in experiment [6], 4.17 um; in [7], 3.4 um2; in experiment [8], 1.31 um; in experiment [9] it was 4.12 um2. For the same compound, the values for the pIC50 on Integrin alpha-5/beta-1 and at Integrin alpha-V/beta-3 were 6.71 and 7.87, respectively.

Regarding `NC(N)=NCCC[C@@H]1NC(=O)CNC(=O)C[C@@H](C(=O)O)NC(=O)[C@@H](c2ccccc2)NC(=O)[C@H](Cc2ccc(O)cc2)NC1=O`, the pIC50 is 7.41 at Integrin alpha-5/beta-1 and < 5.00 on Integrin alpha-V/beta-3.

For the compound `Cc1ccnc(NCCCC(=O)NCC(=O)NC(CC(=O)O)c2ccc(-c3cccc4ccccc34)cc2)c1` (stereo unspecified), the pIC50 is < 5.00 in [11]; < 5.00 at Integrin alpha-V/beta-5; 5.55 at Integrin alpha-5/beta-1; < 5.00 on Integrin alpha-V/beta-3; 8.40 on Integrin alpha-V/beta-6.

As for `N=C(N)NCCC[C@@H]1NC(=O)CNC(=O)C[C@@H](C(=O)O)NC(=O)[C@@H](c2ccccc2)NC(=O)CNC1=O`, the pIC50 is < 5.00 in experiment [11]; < 5.00 at Integrin alpha-V/beta-5; 7.72 on Integrin alpha-5/beta-1; < 6.00 at Integrin alpha-V/beta-3; 6.97 on Integrin alpha-V/beta-6.

`N=C(N)NCCC[C@@H]1NC(=O)CNC(=O)C[C@@H](C(=O)O)NC(=O)[C@@H](c2ccccc2)NC(=O)[C@@H](CCCCN)NC1=O`: the pIC50 in [11] was < 5.00; at Integrin alpha-V/beta-5 it was < 5.00; at Integrin alpha-5/beta-1, 8.06; at Integrin alpha-V/beta-3, < 5.00; on Integrin alpha-V/beta-6 it was 7.72.

Take `NC(N)=NCCC[C@@H]1NC(=O)CNC(=O)C[C@@H](C(=O)O)NC(=O)[C@@H](c2ccccc2)NC(=O)[C@H](Cc2c[nH]c3ccccc23)NC1=O`: the pIC50 is 7.14 on Integrin alpha-5/beta-1 and < 5.00 at Integrin alpha-V/beta-3.

For the compound `NC(N)=NCCC[C@@H]1NC(=O)CNC(=O)C[C@@H](C(=O)O)NC(=O)[C@@H](c2ccccc2)NC(=O)[C@H](CCC(=O)O)NC1=O`, the results for the pIC50 on Integrin alpha-5/beta-1 and on Integrin alpha-V/beta-3 were 7.04 and 5.41, respectively.

As for `N=C(N)NCCC[C@@H]1NC(=O)CNC(=O)C[C@@H](C(=O)O)NC(=O)[C@@H](c2ccccc2)NC(=O)[C@H]2CCCN2C1=O`, the pIC50 at Integrin alpha-5/beta-1 is 8.15; at Integrin alpha-V/beta-3 it was < 5.00.

For the compound `NCCCC[C@@H]1NC(=O)[C@H](CCCN=C(N)N)NC(=O)CNC(=O)C[C@@H](C(=O)O)NC(=O)[C@@H](c2ccccc2)NC1=O`, the pIC50 was < 5.00 in experiment [11]; < 5.00 on Integrin alpha-V/beta-5; 7.03 at Integrin alpha-5/beta-1; 6.29 at Integrin alpha-V/beta-3; 6.85 on Integrin alpha-V/beta-6.
